# Screening results as filed in PubChem.
# APJ ag: APJ receptor agonism. P35414. CHO-K1 APJ PathHunter beta-arrestin, luminescence; 0% DMSO wells, 100% apelin. activation, % at 20 µM. 330,000 compounds, 0.11% hits;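 active means activation more than six SD over the plate average, tested at 20 µM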;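 further: 0% = DMSO alone and 100% = apelin-13 at 10 nM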
# Target sequence (P35414 whole entry, looked up): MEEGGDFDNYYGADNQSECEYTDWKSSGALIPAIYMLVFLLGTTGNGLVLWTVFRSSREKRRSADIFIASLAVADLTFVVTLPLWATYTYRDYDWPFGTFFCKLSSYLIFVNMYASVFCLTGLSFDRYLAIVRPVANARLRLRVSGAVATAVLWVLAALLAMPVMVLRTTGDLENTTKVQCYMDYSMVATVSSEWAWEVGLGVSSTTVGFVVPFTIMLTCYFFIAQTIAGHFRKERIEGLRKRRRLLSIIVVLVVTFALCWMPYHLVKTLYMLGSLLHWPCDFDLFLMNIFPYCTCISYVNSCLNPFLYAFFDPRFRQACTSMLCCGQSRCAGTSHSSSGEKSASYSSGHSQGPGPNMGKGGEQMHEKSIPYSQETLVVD
#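 assay system = CHO-K1 APJ beta-arrestin complementation cell line | input = cell density 1000 per well | dosing = compound 20 µM once, DMSO 1% | timing = compound 90 min 25 °C, reagent 1 h | measured by = luminescence from split beta-galactosidase complementation, Galacton Star/Emerald II substrate | read-out basis = APJ agonist activity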
# CCR6 antagonist: CCR6 (human) receptor antagonism; inhibition, % at 20 µM; P51684; 340,000 compounds, 0.49% hits; CHO-K1 CCR6 PathHunter beta-arrestin, luminescence, CCL20-stimulated;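 active means compounds whose inhibition of the agonist-driven luminescence signal at 20 µM reaches about 50%, limit read from the data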;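 further: cells stimulated with CCL20 at 14 nM final; plate controls were DMSO with CCL20 for no effect and DMSO without agonist for full effect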
# APJ antag: blocks the human apelin receptor APJ. inhibition, % at 20 µM. P35414. 330,000 compounds, 0.32% hits. CHO-K1 APJ beta-arrestin complementation, luminescence;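 active means inhibition above about 40% at 20 µM, limit read from the data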;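 further: cells challenged with 10 nM apelin-13 agonist together with compound; plate controls were apelin-13 plus DMSO wells for no effect and DMSO wells lacking apelin-13 for full effect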
# EBI2 block: EBI2 (human) antagonism; EBI2 beta-arrestin recruitment, luminescence, 7a,25-OHC stimulated; inhibition, % at 5 µM; 360,000 compounds, 0.81% hits; AID 651636; in the data active means inhibition above about 38%;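 further: enzyme fragment complementation signal reports receptor beta-arrestin coupling in cells; 0% = agonist plus DMSO wells and 100% = wells without agonist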
# CXCR6 block: inhibitors of human CXCR6 receptor | 360,000 compounds, 0.36% hits | O00574 | inhibition, % at 20 µM | AID 602244 | CHO-K1 PathHunter CXCR6 beta-arrestin, luminescence; in the data active means inhibition above about 34%, passing the limit was not always enough;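 further: antagonist mode with CXCL16 agonist at 10 nM final; 0% = 10 nM CXCL16 with DMSO and 100% = unstimulated wells without agonist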
# Active calls of the source: *; · = no result shown. Only some compounds are listed: those with a hit (about 1.5% of all), similar ones and a draw of the others.
SMILES,APJ ag,CCR6 antagonist,APJ antag,EBI2 block,CXCR6 block
CC(N=C1NS(=O)(=O)c2ccccc21)C(=O)OCC(=O)N(C)C1CCS(=O)(=O)C1 (stereo unspecified),0,-4,-3,6,11
CC(=O)c1c(C)[nH]c(C(=O)OCc2cccc(Cl)c2)c1C,0,12,14,1,-8
C#CCN(C[C@@H]1[C@@H](OC(=O)NCC2CCCCC2)[C@@H](OC(=O)NCC2CCCCC2)Cn2c(=O)ccc(=O)n21)S(=O)(=O)c1ccc(C)cc1,·,·,·,81*,-8
Cc1cc(N(C)/N=C/c2ccccc2O)nc(-c2ccccc2O)n1,-1,56*,12,13,42*
CCNC(=O)C[C@@H]1CC[C@H]2[C@@H](COC[C@H](O)CN2C(=O)C2CC2)O1,·,·,·,-2,·
C[C@@H]1[C@@H](Sc2ccccc2)CC(=O)O[C@@H]1c1ccc(-c2ccccc2)cc1,7,0,-14,10,-13
CC(=NNc1nc2ccccc2o1)c1ncccn1,·,1,·,55*,-7
CC(=O)Nc1ccc(C2=CC(=O)C[C@H](c3ccc(Cl)cc3)C2)cc1,-3,8,-1,39,2
COc1ccc([C@H]2CC(=O)C=C(c3cccc(C(C)C)c3)C2)cc1,-4,23,-3,4,6
COCCN(CC(=O)Nc1ccccc1C(F)(F)F)C(=O)/C=C/c1ccc2ccccc2n1,-2,18,4,-6,-3
CCN(CC)C(=O)c1ccc2c(c1[N+](=O)[O-])C(=O)c1ccccc1C2=O,7,·,-18,·,·
O=[N+]([O-])c1ccc(N/N=C/c2cccc(O)c2O)c(S(=O)(=O)N2CCOCC2)c1,-7,72*,58*,41*,55*
COc1cc(/C=C2\SC(=O)N(Cc3ccc(Cl)cc3)C2=O)cc([N+](=O)[O-])c1O,·,56*,·,13,38
CC(C)CCN(C(=O)Cc1ccc(Cl)c(Cl)c1)c1c(N)n(Cc2ccccc2)c(=O)[nH]c1=O,3,3,-4,7,-6
COc1ccc2sc(-c3ccccc3OC)c(-c3ccc(SC)cc3)c2c1,·,·,·,16,8
Cc1cccc(C)c1NC(=S)NNc1ncc(C(F)(F)F)cc1Cl,-5,29,29,-1,16
CCN(CC)c1ccc(NC2=C(Cl)C(=O)c3ccccc3C2=O)cc1,·,57*,·,37,34
O=C(CSc1cccc[n+]1[O-])Nc1cc(Cl)ccc1[N+](=O)[O-],2,-5,-17,-7,-20
COC1=C/C(=C/c2c(O)c(C#N)c3ccccn23)C=CC1=O,-4,56*,33,-11,32
N#Cc1ccc(Nc2nc(-c3ccc(O)cc3O)cs2)cc1C(F)(F)F,6,4,3,56*,-23
Nc1ncccc1OCc1ccc(Cl)c(Cl)c1,4,7,-2,-6,-2
O=C(/C=C/c1cccc(Cl)c1)c1nc2ccccc2[nH]1,0,32,8,56*,9
COc1ccc(/C=C/C(=O)N2CCOCC2)cc1OC,-2,4,12,-3,3
COC(=O)c1ccc(N(CC(=O)NC2CCCC2)C(=O)c2ccc(C)s2)cc1,-5,20,4,6,5
COc1ccc(-c2cc(C(=O)NCc3cccc(Cl)c3)[nH]n2)c(C)c1,·,·,·,0,0
SMILES,APJ ag,CCR6 antagonist,APJ antag,EBI2 block,CXCR6 block
CCOC(=O)C(=Cc1ccc(OCc2ccc([N+](=O)[O-])cc2)c(OC)c1)C(=O)OCC,-2,9,-2,54*,9
Cc1sc2ncnc(N/N=C/c3cccc(O)c3)c2c1C,-1,3,15,5,-8
COc1ccc(C(=O)/C(C#N)=N/Nc2ccccc2[N+](=O)[O-])cc1,-2,42,32,3,34
O=C(C[C@@H]1CC[C@@H]2[C@H](COC[C@H](O)CN2C(=O)Nc2ccc(F)cc2)O1)NCCc1ccncc1,·,·,·,-6,·
Cc1ccnc(NC(=S)N2CCN(c3cccc(C(F)(F)F)c3)CC2)c1,-5,51*,28,-7,39
CC(=O)OCCNc1cc(SC(C)C)c2nonc2c1[N+](=O)[O-],-3,18,5,9,10
O=C(COC(=O)/C=C/c1cccc(Br)c1)NC1CCCCC1,-3,4,-1,3,-6
COC(=O)c1cc(=O)n(Cc2ccc(F)cc2)c(=NCc2ccc(F)cc2)s1,-2,0,8,40,-9
O=C(O)c1cc(N=Nc2c(O)ccc3ccccc23)cc(C(=O)O)c1,·,57*,·,15,28
Cc1c(N=NC2=C(O)CCCC2=O)c(=O)n(-c2ccccc2)n1C,-3,70*,12,7,49*
CCOc1ccc(N=C/C=C/c2ccccc2)c(O)c1,6,52*,-12,-9,-5
CCCCc1ccc(NC(=O)CSc2nnc(CNC(=O)c3ccco3)o2)cc1,2,-5,1,-1,-4
O=[N+]([O-])c1ccc(S(=O)(=O)c2cccc(C(F)(F)F)c2)nc1,7,·,18,-18,47*
Cc1cc2ccccn2c1C(=O)c1ccc(N/N=C/c2ccc(C(=O)O)cc2)c([N+](=O)[O-])c1,·,42,·,-2,33
Cc1ccccc1CNc1ccc(C(CC(N)=O)NC(=O)c2ccccc2)cc1[N+](=O)[O-] (stereo unspecified),-7,26,22,-5,12
N#Cc1ccccc1Cn1cc(/C=C/[N+](=O)[O-])c2ccccc21,3,55*,-14,-40,35
O=C(COC(=O)CCc1nc2ccccc2c(=O)[nH]1)Nc1ccc(OC(F)(F)F)cc1,-1,4,12,0,3
CCN(CC)c1ccc(C(=S)N2CCN(c3ccccc3)CC2)cc1,-6,32,6,64*,6
CCCCCCCCCCCCCCC[C@@H](O)[C@@H](N)CO,·,68*,·,12,15
O=C(Cc1ccc(NC(=O)C2CCN(C(=O)C3CC3)CC2)cc1)Nc1cccc(C(=O)N2CCCCC2)c1,·,7,·,-10,-5
O=S(=O)(Nc1ccc(N=Nc2ccc(O)c3ccccc23)cc1)c1ccccc1,-10,61*,38,47*,34
COC(=O)C[C@@H]1CC[C@@H](NS(=O)(=O)c2cccc(OC)c2)[C@@H](CO)O1,·,·,·,-9,·
CCN1C(=O)/C(=C/C=C2\C=CN(CC)c3ccccc32)SC1=S,·,53*,·,16,34
CC1=C(C(=O)N(C)C)CC(CC(=O)NCC2CCCCC2)C(=O)N1Cc1ccccc1 (stereo unspecified),·,·,·,2,1
CC1(C(=O)NCC2CC2)Cc2c(-c3ccc4c(c3)OCO4)ccnc2O1 (stereo unspecified),·,·,·,-2,3
O=C1/C(=C/c2ccc([N+](=O)[O-])cc2)C=C(c2ccccc2)N1c1ccc(O)cc1,0,54*,6,61*,38*
CN1/C(=C/C=C/c2n(C)c3cc([N+](=O)[O-])c([N+](=O)[O-])cc3[n+]2C)C(C)(C)c2ccccc21,·,·,·,4,48*
COC1=C(OC)C(=O)C(Sc2ccc3ccccc3c2)=CC1=O,·,·,·,-1,72*
O=C(N/N=C1\C/C(=N\NC(=O)c2ccncc2)c2ccccc21)c1ccncc1,5,56*,-18,-3,30
